Assay results published in PMC10552104 (ACS Omega, 2023).

Experiments:
Assay type in all cases: cell-based
[1] = tested on: DU145 prostate cancer cell line; test: MTT cytotoxicity assay, DU145; settings: Homo sapiens, DU-145, 24 h, read-out: IC50 DU145
Outline: (§1)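 IC50 values in μM, reported as mean ± S.D. from the table footnote; the same footnote covers the three cancer lines and the normal CHO–K1 line. The full series of test compounds was screened on each line.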

[2] = tested on: B16 melanoma cancer cell line; test: MTT cytotoxicity assay, B16; settings: Mus musculus, B16, 24 h, read-out: IC50 B16
Outline: as §1

[3] = tested on: HepG2 hepatocellular carcinoma cells; test: MTT cytotoxicity assay, HepG2; settings: Homo sapiens, HepG2, 24 h, read-out: IC50 HepG2
Outline: as §1

| Structure (SMILES) | IC50 [1] | IC50 [2] | IC50 [3] |
| --- | --- | --- | --- |
| c1ccc(-c2[nH]c3ccccc3c2C(c2ccco2)c2c(-c3ccccc3)[nH]c3ccccc23)cc1 [1q, 3,3′-(Furan-2-ylmethylene)bis(2-phenyl-1H-indole)] | 39.5 ± 1.02 µM | 23.5 ± 7 µM | 5 ± 0.01 µM |
| COc1cccc2c1C(=O)c1c(O)c3c(c(O)c1C2=O)C[C@@](O)(C(=O)CO)C[C@@H]3O[C@H]1C[C@H](N)[C@H](O)[C@H](C)O1 [doxorubicin, reference compound] | 0.7 ± 0.13 µM | 0.8 ± 0.12 µM | 0.6 ± 0.12 µM |
| COc1ccc2[nH]cc(C(c3ccc(C)cc3)c3c[nH]c4ccc(OC)cc34)c2c1 [1c, 3,3′-(p-Tolylmethylene)bis(5-methoxy-1H-indole)] | 2.02 ± 0.74 µM | 36 ± 1.09 µM | 5.47 ± 0.56 µM |
| COc1cc(C(c2c[nH]c3ccccc23)c2c[nH]c3ccccc23)cc(OC)c1O [1s, 4-(Di(1H-indol-3-yl)methyl)-2,6-dimethoxyphenol] | 22.6 ± 0.98 µM | 7.02 ± 0.32 µM | 7.01 ± 0.53 µM |
| O=[N+]([O-])c1ccc(C(c2c[nH]c3ccccc23)c2c[nH]c3ccccc23)cc1 [1k, 3,3′((4-Nitrophenyl)methylene)bis(1H-indole)] | 1.09 ± 0.92 µM | 29.2 ± 2.38 µM | 5.28 ± 0.24 µM |
| c1ccc(C(c2c[nH]c3ccccc23)c2c[nH]c3ccccc23)cc1 [1a, 3,3′-(Phenylmethylene)bis(1H-indole)] | 5.24 ± 0.67 µM | 9.88 ± 1.19 µM | 4.62 ± 0.03 µM |
| COc1ccc(C(c2c(-c3ccccc3)[nH]c3ccccc23)c2c(-c3ccccc3)[nH]c3ccccc23)cc1OC [1i, 3,3′-((3,4-Dimethoxyphenyl)methylene)bis(2-phenyl-1H-indole)] | 10.3 ± 0.87 µM | 15.9 ± 0.25 µM | 7.43 ± 1.6 µM |
| c1ccc2c(C(c3c[nH]c4ccccc34)c3c[nH]c4ccccc34)cccc2c1 [1m, 3,3′-(Naphthalen-1-ylmethylene)bis(1H-indole)] | 8.18 ± 0.74 µM | 9.49 ± 1.97 µM | 7.54 ± 1.19 µM |
| c1ccc2c(C(c3c[nH]c4ccccc34)c3c[nH]c4ccccc34)c3ccccc3cc2c1 [1n, 3,3′-(Anthracen-9-ylmethylene)bis(1H-indole)] | 6.87 ± 1.06 µM | 13.6 ± 0.92 µM | 11.9 ± 0.1 µM |
| COc1ccc(C(c2c[nH]c3ccccc23)c2c[nH]c3ccccc23)cc1OC [1t, 3,3′-((3,4-Dimethoxyphenyl)methylene)bis(1H-indole)] | 12.2 ± 0.96 µM | 8.14 ± 1.45 µM | 8.12 ± 0.87 µM |
| Brc1ccc2[nH]cc(C(c3ccco3)c3c[nH]c4ccc(Br)cc34)c2c1 [1p, 3,3′-(Furan-2-ylmethylene)bis(5-bromo-1H-indole)] | 19.4 ± 0.88 µM | 19.7 ± 0.87 µM | 11.4 ± 1.37 µM |
| c1coc(C(c2c[nH]c3ccccc23)c2c[nH]c3ccccc23)c1 [1o, 3,3′-(Furan-2-ylmethylene)bis(1H-indole)] | 60.8 ± 1.24 µM | 16.1 ± 0.79 µM | 5.87 ± 0.3 µM |
| Cc1[nH]c2ccccc2c1C(c1cccs1)c1c(C)[nH]c2ccccc12 [1r, 3,3′-(Thiophen-2-ylmethylene)bis(2-methyl-1H-indole)] | 21.2 ± 2.01 µM | 15.7 ± 2.1 µM | 5.82 ± 0.5 µM |
| COc1ccc(C(c2c[nH]c3ccc(C#N)cc23)c2c[nH]c3ccc(C#N)cc23)cc1 [1g, 3,3′-((4-Methoxyphenyl)methylene)bis(1H-indole-5-carbonitrile)] | 8.13 ± 0.77 µM | 9.82 ± 0.52 µM | 6.33 ± 1.8 µM |
